Test results: ChEMBL document CHEMBL4359928, “Scaffold Morphing To Identify Novel DprE1 Inhibitors with Antimycobacterial Activity” (ACS Med Chem Lett, 2019)
pIC50: −log10 of the molar value. Values after ≈ are worked out from the molar mass of the structure shown.

Key:
[1] = test system: Mycobacterium tuberculosis; assay: Antimycobacterial activity against Mycobacterium tuberculosis H37Rv assessed as reduction in bacterial cell growth by resazurin reduction method; format: functional
[2] = Inhibition of DprE1 in Mycobacterium tuberculosis
[3] = test system: Mycobacterium tuberculosis; assay: Bactericidal activity against Mycobacterium tuberculosis; format: functional
[4] = test system: Mycobacterium tuberculosis; assay: Bactericidal activity against Mycobacterium tuberculosis infected in mouse assessed as reduction in colony forming unit at 1 to 2 times of antimycobacterial MIC incubated for 10 days; format: functional
[5] = test system: Mycobacterium tuberculosis; assay: Bactericidal activity against Mycobacterium tuberculosis infected in human THP1 cells assessed as reduction in colony forming unit at antimycobacterial MIC incubated for 7 days; format: functional
[6] = test system: Mycolicibacterium smegmatis; assay: Antimycobacterial activity against Mycobacterium smegmatis mc2 155 assessed as reduction in bacterial cell growth by resazurin reduction method; format: functional
[7] = Tmax in mouse at MIC in presence of CYP pan inhibitor 1-aminobenzotriazole; format: ADME; details: in vivo
[8] = Lipophilicity, logD of compound; format: physicochemical; details: octanol/water
[9] = Aqueous solubility of DMSO-dried solid compounds; format: physicochemical; details: buffer
[10] = Protein binding in human plasma assessed as free fraction; format: ADME, cell-free
[11] = Permeability across apical to basolateral side in human Caco2 cells; format: ADME, cell-based; details: Caco-2, read-out: permeability
[12] = Permeability across basolateral to apical side in human Caco2 cells; format: ADME, cell-based; details: Caco-2, read-out: permeability
Cytochrome P450 1A2 = Cytochrome P450 1A2 (Homo sapiens, UniProt P05177); assay: Inhibition of CYP1A2 (unknown origin); format: ADME
Cytochrome P450 2C9 = Cytochrome P450 2C9 (Homo sapiens, UniProt P11712); assay: Inhibition of CYP2C9 (unknown origin); format: ADME
Cytochrome P450 2C19 = Cytochrome P450 2C19 (Homo sapiens, UniProt P33261); assay: Inhibition of CYP2C19 (unknown origin); format: ADME
Cytochrome P450 2D6 = Cytochrome P450 2D6 (Homo sapiens, UniProt P10635); assay: Inhibition of CYP2D6 (unknown origin); format: ADME
Cytochrome P450 3A4 = Cytochrome P450 3A4 (Homo sapiens, UniProt P08684); assay: Inhibition of CYP3A4 (unknown origin); format: ADME
[13] = target: Voltage-gated inwardly rectifying potassium channel KCNH2 (Homo sapiens, UniProt Q12809); assay: Inhibition of human ERG
[14] = Clearance in rat; format: ADME; details: in vivo
[15] = Oral bioavailability in rat; format: ADME, organism-based; details: in vivo
[16] = Cmax in BALB/c mouse infected with Mycobacterium tuberculosis H37Rv at 10 mg/kg, po administered for 4 weeks starting from day 28 post infection; format: ADME, organism-based; design: dose 10 mg/kg, route oral; details: in vivo
How it was run: (§1)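 Male BALB/c mice with chronic TB, aerosol-infected, given 10 or 30 mg/kg orally in multiple doses over a 4-week course that began 28 days post-infection. Plasma concentration–time profiles were taken from infected animals. PK parameters are reported as mean ± SD, n = 3.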

[17] = Tmax in BALB/c mouse infected with Mycobacterium tuberculosis H37Rv at 10 mg/kg, po administered for 4 weeks starting from day 28 post infection; format: ADME, organism-based; details: in vivo; how it was run: as §1
[18] = AUC (0 to infinity) in BALB/c mouse infected with Mycobacterium tuberculosis H37Rv at 10 mg/kg, po administered for 4 weeks starting from day 28 post infection; format: ADME, organism-based; design: dose 10 mg/kg, time infinity, route oral; details: in vivo; how it was run: as §1
[19] = Half life in BALB/c mouse infected with Mycobacterium tuberculosis H37Rv at 10 mg/kg, po administered for 4 weeks starting from day 28 post infection; format: ADME, organism-based; details: in vivo; how it was run: as §1
[20] = Cmax in BALB/c mouse infected with Mycobacterium tuberculosis H37Rv at 30 mg/kg, po administered for 4 weeks starting from day 28 post infection; format: ADME, organism-based; design: dose 30 mg/kg, route oral; details: in vivo; how it was run: as §1
[21] = Tmax in BALB/c mouse infected with Mycobacterium tuberculosis H37Rv at 30 mg/kg, po administered for 4 weeks starting from day 28 post infection; format: ADME, organism-based; details: in vivo; how it was run: as §1
[22] = AUC (0 to infinity) in BALB/c mouse infected with Mycobacterium tuberculosis H37Rv at 30 mg/kg, po administered for 4 weeks starting from day 28 post infection; format: ADME, organism-based; design: dose 30 mg/kg, route oral, time infinity; details: in vivo; how it was run: as §1
[23] = Half life in BALB/c mouse infected with Mycobacterium tuberculosis H37Rv at 30 mg/kg, po administered for 4 weeks starting from day 28 post infection; format: ADME, organism-based; details: in vivo; how it was run: as §1
[24] = test system: Mycobacterium tuberculosis; assay: Antimycobacterial activity against Mycobacterium tuberculosis H37Rv infected in BALB/c mouse assessed as reduction in bacterial burden in mouse lung at 30 mg/kg, po administered for 4 weeks starting from day 28 post infection; format: functional
How it was run: (§2)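 Chronic TB model in BALB/c mice infected by the aerosol route. Oral treatment began 28 days post-infection and ran 4 weeks. Bacterial burden was read as log10 CFU in lungs and spleen.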

[25] = test system: Mycobacterium tuberculosis; assay: Antimycobacterial activity against Mycobacterium tuberculosis H37Rv infected in BALB/c mouse assessed as reduction in bacterial burden in mouse spleen at 30 mg/kg, po administered for 4 weeks starting from day 28 post infection; format: functional; how it was run: as §2
[26] = Toxicity in BALB/c mouse infected with Mycobacterium tuberculosis H37Rv assessed as body weight loss at 10 to 30 mg/kg, po administered for 4 weeks starting from day 28 infection; format: organism-based; details: in vivo, 672 h
How it was run: (§3)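 Infected BALB/c mice received repeated oral dosing for 4 weeks in the chronic efficacy study. Adverse events were assessed as body weight loss, organ weight loss and gross pathology.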

[27] = Toxicity in BALB/c mouse infected with Mycobacterium tuberculosis H37Rv assessed as organ weight loss at 10 to 30 mg/kg, po administered for 4 weeks starting from day 28 infection; format: organism-based; details: in vivo, 672 h; how it was run: as §3
[28] = Toxicity in BALB/c mouse infected with Mycobacterium tuberculosis H37Rv assessed as gross pathology at 10 to 30 mg/kg, po administered for 4 weeks starting from day 28 infection; format: organism-based; details: in vivo, 672 h; how it was run: as §3
Bacillus subtilis = assay: Antibacterial activity against Bacillus subtilis; format: functional
[29] = test system: Corynebacterium glutamicum; assay: Antibacterial activity against Corynebacterium glutamicum; format: functional
[30] = test system: Corynebacterium pseudodiphtheriticum; assay: Antibacterial activity against Corynebacterium pseudodiphtheria; format: functional
[31] = test system: Corynebacterium pseudotuberculosis; assay: Antibacterial activity against Corynebacterium pseudotuberculosis; format: functional
Enterococcus faecalis = assay: Antibacterial activity against Enterococcus faecalis; format: functional
Escherichia coli = assay: Antibacterial activity against Escherichia coli; format: functional
Listeria monocytogenes = assay: Antibacterial activity against Listeria monocytogenes; format: functional
Nocardia farcinica = assay: Antibacterial activity against Nocardia farcinica; format: functional
Proteus vulgaris = assay: Antibacterial activity against Proteus vulgaris; format: functional
Pseudomonas aeruginosa = assay: Antibacterial activity against Pseudomonas aeruginosa; format: functional
Pseudomonas putida = assay: Antibacterial activity against Pseudomonas putida; format: functional
Rhodococcus = assay: Antibacterial activity against Rhodococcus sps; format: functional
Prescottella equi = assay: Antibacterial activity against Rhodococcus equi; format: functional; details: Rhodococcus (subgen. Prescottella) equi
Staphylococcus aureus = assay: Antibacterial activity against Staphylococcus aureus; format: functional
[32] = Mycobacterium tuberculosis, H37Rv, read-out: MIC

Sequence of Cytochrome P450 2C9 (P11712 whole entry): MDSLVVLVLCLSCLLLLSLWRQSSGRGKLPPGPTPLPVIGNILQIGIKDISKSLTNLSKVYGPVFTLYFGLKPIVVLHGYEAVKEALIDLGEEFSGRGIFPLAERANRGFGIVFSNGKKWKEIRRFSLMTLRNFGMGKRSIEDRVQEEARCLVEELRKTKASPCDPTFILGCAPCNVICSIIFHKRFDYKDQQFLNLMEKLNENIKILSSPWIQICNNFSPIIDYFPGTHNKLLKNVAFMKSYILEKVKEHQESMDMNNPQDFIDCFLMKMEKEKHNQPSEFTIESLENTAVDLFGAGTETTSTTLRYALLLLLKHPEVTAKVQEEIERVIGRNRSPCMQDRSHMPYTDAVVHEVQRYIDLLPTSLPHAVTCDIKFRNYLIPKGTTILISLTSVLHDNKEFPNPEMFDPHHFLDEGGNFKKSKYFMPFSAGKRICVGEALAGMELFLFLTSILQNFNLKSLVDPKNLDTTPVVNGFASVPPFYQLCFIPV
Sequence of Cytochrome P450 2C19 (P33261 whole entry): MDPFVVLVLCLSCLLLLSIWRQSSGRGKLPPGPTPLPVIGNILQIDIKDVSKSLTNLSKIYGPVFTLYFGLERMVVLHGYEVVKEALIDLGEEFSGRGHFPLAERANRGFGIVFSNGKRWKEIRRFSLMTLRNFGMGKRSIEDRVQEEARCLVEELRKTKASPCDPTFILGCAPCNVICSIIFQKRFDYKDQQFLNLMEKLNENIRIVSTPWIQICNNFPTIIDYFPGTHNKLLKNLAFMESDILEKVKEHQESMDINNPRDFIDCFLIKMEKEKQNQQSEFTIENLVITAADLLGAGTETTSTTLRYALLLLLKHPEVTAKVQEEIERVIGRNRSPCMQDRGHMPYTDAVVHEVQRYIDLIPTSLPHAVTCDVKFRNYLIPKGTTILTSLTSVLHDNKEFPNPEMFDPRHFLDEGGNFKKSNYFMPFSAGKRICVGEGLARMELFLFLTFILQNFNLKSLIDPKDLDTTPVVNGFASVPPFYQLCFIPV
Sequence of Cytochrome P450 1A2 (P05177 whole entry): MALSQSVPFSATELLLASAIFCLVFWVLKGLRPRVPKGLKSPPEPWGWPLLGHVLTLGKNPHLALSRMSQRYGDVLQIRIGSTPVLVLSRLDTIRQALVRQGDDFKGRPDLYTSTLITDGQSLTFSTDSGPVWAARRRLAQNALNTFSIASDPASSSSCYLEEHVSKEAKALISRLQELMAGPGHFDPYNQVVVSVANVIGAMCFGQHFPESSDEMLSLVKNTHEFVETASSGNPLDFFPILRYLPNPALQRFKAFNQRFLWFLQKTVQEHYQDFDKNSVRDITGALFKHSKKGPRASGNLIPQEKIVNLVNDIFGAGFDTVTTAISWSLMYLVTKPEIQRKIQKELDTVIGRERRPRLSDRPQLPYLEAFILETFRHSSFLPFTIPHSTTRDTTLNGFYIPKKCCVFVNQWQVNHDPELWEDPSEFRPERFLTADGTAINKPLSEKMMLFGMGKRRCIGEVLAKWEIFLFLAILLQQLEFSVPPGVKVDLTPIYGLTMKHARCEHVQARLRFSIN
Sequence of Voltage-gated inwardly rectifying potassium channel KCNH2 (Q12809 whole entry): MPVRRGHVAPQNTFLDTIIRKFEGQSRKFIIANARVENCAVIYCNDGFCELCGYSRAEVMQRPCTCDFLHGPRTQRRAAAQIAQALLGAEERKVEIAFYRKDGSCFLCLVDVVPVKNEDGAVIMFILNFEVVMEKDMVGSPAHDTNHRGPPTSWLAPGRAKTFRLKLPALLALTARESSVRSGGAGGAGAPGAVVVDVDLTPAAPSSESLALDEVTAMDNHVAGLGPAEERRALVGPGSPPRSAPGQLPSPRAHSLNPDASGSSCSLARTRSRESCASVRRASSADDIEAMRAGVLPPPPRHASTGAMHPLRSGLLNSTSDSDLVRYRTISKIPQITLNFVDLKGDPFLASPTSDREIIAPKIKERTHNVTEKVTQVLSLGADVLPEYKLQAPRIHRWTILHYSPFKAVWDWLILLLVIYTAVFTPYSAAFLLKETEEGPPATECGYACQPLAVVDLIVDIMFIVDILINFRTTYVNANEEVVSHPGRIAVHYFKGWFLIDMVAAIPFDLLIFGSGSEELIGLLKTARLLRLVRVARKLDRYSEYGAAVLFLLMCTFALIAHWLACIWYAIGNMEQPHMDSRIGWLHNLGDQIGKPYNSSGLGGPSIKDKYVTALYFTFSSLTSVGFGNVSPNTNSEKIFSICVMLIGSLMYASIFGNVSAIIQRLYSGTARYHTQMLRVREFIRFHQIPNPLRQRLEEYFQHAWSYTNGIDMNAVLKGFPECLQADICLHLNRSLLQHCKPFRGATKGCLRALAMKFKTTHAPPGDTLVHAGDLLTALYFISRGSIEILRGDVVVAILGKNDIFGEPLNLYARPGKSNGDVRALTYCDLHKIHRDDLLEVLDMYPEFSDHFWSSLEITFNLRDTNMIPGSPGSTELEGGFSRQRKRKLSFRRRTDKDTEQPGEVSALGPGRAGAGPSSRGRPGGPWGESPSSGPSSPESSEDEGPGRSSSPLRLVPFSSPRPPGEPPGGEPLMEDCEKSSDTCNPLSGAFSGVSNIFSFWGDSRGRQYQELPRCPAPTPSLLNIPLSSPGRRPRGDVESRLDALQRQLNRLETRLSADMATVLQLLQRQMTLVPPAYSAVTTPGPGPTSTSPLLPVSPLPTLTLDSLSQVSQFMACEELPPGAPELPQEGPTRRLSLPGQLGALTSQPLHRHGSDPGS
Sequence of Cytochrome P450 3A4 (P08684 whole entry): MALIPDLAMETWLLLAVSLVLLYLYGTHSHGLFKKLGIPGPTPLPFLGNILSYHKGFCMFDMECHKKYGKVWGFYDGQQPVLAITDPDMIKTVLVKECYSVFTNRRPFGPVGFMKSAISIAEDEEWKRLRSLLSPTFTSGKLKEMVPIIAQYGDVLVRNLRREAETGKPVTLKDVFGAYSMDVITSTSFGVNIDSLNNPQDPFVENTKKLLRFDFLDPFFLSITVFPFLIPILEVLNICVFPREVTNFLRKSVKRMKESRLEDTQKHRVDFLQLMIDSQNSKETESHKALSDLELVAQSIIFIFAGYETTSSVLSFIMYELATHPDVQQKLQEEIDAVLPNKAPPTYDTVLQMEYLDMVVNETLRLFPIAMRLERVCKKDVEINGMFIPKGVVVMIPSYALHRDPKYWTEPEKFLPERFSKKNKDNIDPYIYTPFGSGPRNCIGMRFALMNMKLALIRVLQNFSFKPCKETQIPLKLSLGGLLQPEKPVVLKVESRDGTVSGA
Sequence of Cytochrome P450 2D6 (P10635 whole entry): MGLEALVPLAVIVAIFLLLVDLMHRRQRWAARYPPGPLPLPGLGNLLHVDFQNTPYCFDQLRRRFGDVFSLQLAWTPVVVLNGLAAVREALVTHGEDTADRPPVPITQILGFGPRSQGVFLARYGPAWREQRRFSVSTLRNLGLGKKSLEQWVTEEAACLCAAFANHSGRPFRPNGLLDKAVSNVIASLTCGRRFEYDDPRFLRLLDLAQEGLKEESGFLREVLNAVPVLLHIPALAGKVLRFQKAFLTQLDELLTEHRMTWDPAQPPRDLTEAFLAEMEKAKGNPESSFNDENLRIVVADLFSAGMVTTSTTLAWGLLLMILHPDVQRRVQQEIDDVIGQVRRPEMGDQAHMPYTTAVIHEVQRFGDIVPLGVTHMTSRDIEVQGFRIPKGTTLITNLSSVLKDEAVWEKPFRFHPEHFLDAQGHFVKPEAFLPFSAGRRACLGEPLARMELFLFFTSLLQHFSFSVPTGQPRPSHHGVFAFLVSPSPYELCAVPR

## Cc1cc(C(=O)NCCF)c2ncn(Cc3ncnc(OC(F)F)c3C)c2c1
[1]; [32]
  MIC: < 0.39 µM
[2]
  pIC50: 7.80

## COc1cc(C(=O)NCCF)c2ncn(Cc3ncnc(OC)c3C)c2c1
[1]; [32]
  MIC: < 0.39 µM
[2]
  pIC50: 8.30

## Cc1cc(C(=O)NCC(F)F)c2ncn(Cc3ncnc(N(C)C)c3C)c2c1
[1]; [32]
  MIC: < 0.39 µM
[2]
  pIC50: 8.40

## COc1cc(C(=O)NCC(F)F)c2ncn(Cc3ncnc(N(C)C)c3C)c2c1
[1]; [32]
  MIC: < 0.39 µM
[2]
  pIC50: 8.05

## COc1ncnc(Cn2cnc3c(C(=O)NCCF)cccc32)c1C
[1]; [32]
  MIC: 1.56 to 3.12 µM (≈ 0.536 to 1.07 µg/mL)
[2]
  pIC50: 7.47
[3]
  MBC: 1.56 µM (≈ 0.536 µg/mL)
[4]
  Activity: >3 log10CFU
[5]
  Activity: 1 log10CFU
[6]
  MIC: 0.78 to 1.56 µM (≈ 0.268 to 0.536 µg/mL)
[7]
  Tmax: 6 to 10 h
[8]
  logD: 1.9
[9]
  solubility: 152 µM (≈ 52.2 µg/mL)
[10]
  fraction unbound: 0.32
[11]
  Papp A→B: 37 ×10⁻⁶ cm/s
[12]
  Papp B→A: 14 ×10⁻⁶ cm/s
Cytochrome P450 1A2
  pIC50: < 4.30
Cytochrome P450 2C9
  pIC50: < 4.30
Cytochrome P450 2C19
  pIC50: < 4.30
Cytochrome P450 2D6
  pIC50: < 4.30
Cytochrome P450 3A4
  pIC50: < 4.30
[13]
  pIC50: < 4.48
[14]
  clearance: 48 mL/min/kg
[15]
  bioavailability: 114%
[16]
  Cmax: 5.1 µM
[17]
  Tmax: 2 h
[18]
  AUC(0-inf): 13.5 µM·h
[19]
  half-life: 4.5 h
[20]
  Cmax: 18.3 µM
[21]
  Tmax: 3 h
[22]
  AUC(0-inf): 78.6 µM·h
[23]
  half-life: 5.9 h
[24]
  Activity: 1.5 log10CFU
[25]
  Activity: 1 log10CFU
[26]
  Activity: Non-Toxic
[27]
  Activity: Non-Toxic
[28]
  Activity: Non-Toxic
Bacillus subtilis
  MIC: > 200 µM
[29]
  MIC: > 200 µM
[30]
  MIC: > 200 µM
[31]
  MIC: > 200 µM
Enterococcus faecalis
  MIC: > 200 µM
Escherichia coli
  MIC: > 200 µM
Listeria monocytogenes
  MIC: > 200 µM
Nocardia farcinica
  MIC: > 200 µM
Proteus vulgaris
  MIC: > 200 µM
Pseudomonas aeruginosa
  MIC: > 200 µM
Pseudomonas putida
  MIC: > 200 µM
Rhodococcus
  MIC: > 200 µM
Prescottella equi
  MIC: > 200 µM
Staphylococcus aureus
  MIC: > 200 µM

## COc1cc(C(=O)NCCF)c2ncn(Cc3ncnc(N(C)C)c3C)c2c1
[1]; [32]
  MIC: < 0.39 µM
[2]
  pIC50: 7.80
[8]
  logD: 2 to 2.1
[9]
  solubility: > 1000 µM
[10]
  fraction unbound: 0.31
[11]
  Papp A→B: 26 ×10⁻⁶ cm/s
[12]
  Papp B→A: 22 ×10⁻⁶ cm/s
Cytochrome P450 1A2
  pIC50: < 4.30
Cytochrome P450 2C9
  pIC50: < 4.30
Cytochrome P450 2C19
  pIC50: < 4.30
Cytochrome P450 2D6
  pIC50: < 4.30
Cytochrome P450 3A4
  pIC50: < 4.30
[13]
  pIC50: < 4.48

## Cc1cc(C(=O)NCCF)c2ncn(Cc3ncnc(N(C)C)c3C)c2c1
[1]; [32]
  MIC: < 0.39 µM
[2]
  pIC50: 8.05

## COc1ncnc(Cn2cnc3c(C(=O)NCCF)cc(C)cc32)c1C
[1]; [32]
  MIC: 0.78 µM (≈ 0.279 µg/mL)
[2]
  pIC50: 8.10

## COc1cc(C(=O)NCC(F)F)c2ncn(Cc3ncnc(OC(F)F)c3C)c2c1
[1]; [32]
  MIC: < 0.39 µM
[2]
  pIC50: 8.30

## C[C@H]1COC2(CCN(c3nc(=O)c4cc(C(F)(F)F)cc([N+](=O)[O-])c4s3)CC2)O1 [BTZ-043]
[1]; [32]
  MIC: 0.003 to 0.006 µM (≈ 0.00129 to 0.00259 µg/mL)

## NNC(=O)c1ccncc1 [ISONIAZID]
[1]; [32]
  MIC: 0.44 µM (≈ 0.0603 µg/mL)

## CO[C@H]1/C=C/O[C@@]2(C)Oc3c(C)c(O)c4c(O)c(c(/C=N/N5CCN(C)CC5)c(O)c4c3C2=O)NC(=O)/C(C)=C\C=C\[C@H](C)[C@H](O)[C@@H](C)[C@@H](O)[C@@H](C)[C@H](OC(C)=O)[C@@H]1C [RIFAMPIN]
[1]; [32]
  MIC: 0.01 µM (≈ 0.00823 µg/mL)

## COc1ncnc(Cn2cc(C(=O)NCCO)c3ncc(C)cc32)c1C [TBA-7371]
[1]
  MIC: 0.78 µM (≈ 0.277 µg/mL)
[3]
  MBC: 1.56 µM (≈ 0.554 µg/mL)
[14]
  clearance: 27 mL/min/kg
